pIC50: −log10 of the molar value. “Also recorded” adds a separate entry of the source.
Legend:
Assay type in all cases: biochemical, bovine
[1] = target: T1, NADH:ubiquinone oxidoreductase (complex I) (Bos taurus, UniProt P25708); experiment: NADH:APAD+ transhydrogenation
[2] = target: T1, NADH:ubiquinone oxidoreductase (complex I); experiment: NADH:HAR oxidoreduction
[3] = target: T1, NADH:ubiquinone oxidoreductase (complex I); experiment: NADH:FeCN oxidoreduction; settings: 0.1 mM NADH, 1 mM FeCN, pH 7.5, 32 °C
[4] = target: T1, NADH:ubiquinone oxidoreductase (complex I); experiment: Kinetic isotope effect in NAD; settings: 1 mM FeCN, pH 7.5, 32 °C
[5] = target: T1, NADH:ubiquinone oxidoreductase (complex I); experiment: Kinetic isotope effect in NAD; settings: 3.5 mM HAR, pH 7.5, 32 °C
In short: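 Bovine heart complex I with hexaammineruthenium(III) as acceptor, at 32 °C. Donor concentration series used NADH, [4R-2H]NADH, [4S-2H]NADH, APADH and [4S-2H]APADH in 20 mM Tris-HCl pH 7.5. pH dependence was measured with NADH versus [4S-2H]NADH at 0.1 mM. Reactions were enzyme-initiated and read at 340–380 nm (ε 4.81 mM–1 cm–1). Background-subtracted initial rates over ~15 s; mean of ≥3 measurements.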

| SMILES | IC50 for inhibition of the APAD+ reaction ([1]; 0.1 mM NADH, 1 mM APAD+, pH 7.5, 32 °C) | IC50 for inhibition of the HAR reaction ([2]; 0.1 mM NADH, 3.5 mM HAR, pH 7.5, 32 °C) | IC50 for inhibition of the FeCN reaction [3] | KIE in the APAD(H/D):FeCN reaction [4] | KIE in the APAD(H/D):HAR reaction [5] | pIC50 [1] | pIC50 [2] | IC50 for inhibition of the FeCN reaction ([3]; listed as Adenosine) |
| --- | --- | --- | --- | --- | --- | --- | --- | --- |
| NC(=O)c1ccc[n+]([C@@H]2O[C@H](COP(=O)([O-])O)[C@@H](O)[C@H]2O)c1 [NMN^+, nicotinamide mononucleotide] | does not inhibit; also recorded: no inhibition | does not inhibit; also recorded: no inhibition | does not inhibit; also recorded: no inhibition |  |  |  |  |  |
| [2H]C1C=CN(C2OC(COP(=O)(O)OP(=O)(O)OCC3OC(n4cnc5c(N)ncnc54)C(O)C3O)C(O)C2O)C=C1C(C)=O (stereo not drawn) [S-APADD, [4S-^2H]APADH] |  |  |  | ~6.5 | ~3.5 |  |  |  |
| Nc1ncnc2c1ncn2[C@@H]1O[C@H](CO)[C@@H](O)[C@H]1O [adenosine] |  |  | no inhibition ^b |  |  | 2.00 | 2.15 | no discernible inhibition |

— PMC3680915 (Biochemistry, 2013)
